The RNAGym collection of RNA variant scans (doi:10.1126/science.aae0568)
Fewer inactive variants are shown than the library holds.

B1: tRNA (parent)
chain: GUUCCGUUGGCGUAAUGGUAACGCGUCUCCCUCCUAAGGAGAAGACUGCGGGUUCGAGUCCCGUACGGAACG

Variants of: B1
Assay: yeast fitness relative to wild type (ratio to wild type); higher = fitter; tRNA-Arg(CCU), competitive growth, 37 C, YPD
Procedure, shortened: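 Amplicons of the tRNA-Arg(CCU) gene were sequenced, 100-nucleotide paired-end, from the start population and from each end population of a pooled yeast competition. The competition, in six parallel replicates, lasted 24 hours in YPD at 37°C. Fitness relative to wild type was calculated from changes in genotype frequencies. Genotypes had to have ≥ 100 starting reads, and estimates < 0.5 were set to 0.5.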

Variant | yeast fitness
A21U U59A A69C | ≤ 0.5
C22G A36C A40G G58C C60A | ≤ 0.5
C22A A45C C61U | 0.604
C22A C24U C30U C31G C66U | 0.615
C22A C24G | 0.507
A21U G48C G63A | ≤ 0.5
C22G C24G C29U C33U A37C G52A C61U | ≤ 0.5
C22A A37C A69C | ≤ 0.5
C22G A42G C49U | 0.712
A21U G56C U64C | ≤ 0.5
C22A C33A A37U | ≤ 0.5
C22A U26C | 0.848
C22A A69U | 0.843
C22G C27A C46U | 0.539
C22A C33G A43C U64C | 0.534
C22A C30A C31U G68C | ≤ 0.5
C22A C33G C60A C66G | ≤ 0.5
C22A C29U A69U | 0.592
C22G A57U C66U | 0.524
C22G A43U U64C | 0.611
C22A C33A | 0.718

Variant | yeast fitness
C22A C33G | 0.701
C22A G51C C60U | ≤ 0.5
C22G A43C U53C C55G | ≤ 0.5
A21U G41A A42C U54G | ≤ 0.5
C22A G23C C34U A36G A40U G63A | ≤ 0.5
C22A C27G A65U | ≤ 0.5
A21U G41C | 0.715
A21U G41A | 0.727
C22G C24G G50A A70U | ≤ 0.5
C22A U53C C62U | ≤ 0.5
C22A A40C G50C | 0.908
C22G A43C A45U G52A | ≤ 0.5
A21U G23A A42C U59G A69C | ≤ 0.5
C22A C24G A36G G39C C66U | ≤ 0.5
A21U G38C A65C | ≤ 0.5
C22A C34U U35G C61U | ≤ 0.5
C22G A45C G52C A57U A69C | 0.619
C22A C30A U54C C55G | ≤ 0.5
A21U U26A U54A G63C A65C | 0.554
C22A C27G G68U | ≤ 0.5
C22A C27A A36U G39C | ≤ 0.5

Variant | yeast fitness
C22G C24U U64C | 0.538
C22G C27A C49U C55U G58U | ≤ 0.5
C22A A43U G68A | ≤ 0.5
C22A G23C C34U A36G A40U | 0.548
A21U U28A A42C C49G C62U | ≤ 0.5
C22G A36G A37C C46A C49G U64G | ≤ 0.5
C22G C24A G38A A57G | ≤ 0.5
C22G A43U C46G | ≤ 0.5
C22A U28C C30U G44A | ≤ 0.5
C22A G23A C33U C34G C55U | ≤ 0.5
C22A C33A A36U G48A C62G | 0.524
C22A U28G G58C U64C | ≤ 0.5
A21U U35A A65C | ≤ 0.5
C22G C27A G63A | ≤ 0.5
A21U G58A | 0.721
C22G A42G G48C A65U | ≤ 0.5
C22G A43U | 0.952
C22A U28G C31G A42U G58C | ≤ 0.5
C22A U47A G48A | 0.505
C22G C24U | 0.894
C22G C24G | 0.595

Variant | yeast fitness
C22G C24U A37C G51C C55U A70U | ≤ 0.5
C22G A40U U54A | ≤ 0.5
A21U G25C | 1.08
A21U U26A C30G A36C A57G | ≤ 0.5
A21U G41C A43C U54G A69C | 0.551
C22G C24G A45C U47C G63C | ≤ 0.5
C22G A43U A69C | 0.656
C22A C31G G38C A43G | ≤ 0.5
A21U G39C | 0.574
C22A A40U A43C G48A A69U | ≤ 0.5
A21U G38A | 0.682
C22A A57U G67A | 0.545
A21U U54A A70G | 0.565
A21U U32G C55A U59C | ≤ 0.5
A21U G52A | 0.566
C22A A65C | 0.836
C22A G48C | 0.851
C22A A37G | 0.823
C22A A37C | 0.641
C22G C24U C29U C30G U53A U54A | ≤ 0.5
